Results on 28 molecules are retold here after ChEMBL document CHEMBL2029224, “Prenylation at the indole ring leads to a significant increase of cytotoxicity of tryptophan-containing cyclic dipeptides” (Bioorg Med Chem Lett, 2012).

SMILES strings stand for the structures. Values after ≈ are worked out from the molar mass of the structure shown.

Holding throughout (assay type): functional, cell-based
One assay concerns K562. As to the kind of experiment: Cytotoxicity against human K562 cells after 72 hrs by MTT assay. The settings on record: K562, 72 h. A digest of the protocol:
(§1)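 Cells kept in RPMI 1640 with 10% FCS and penicillin/streptomycin at 37 °C, 5% CO2, grown to 80% confluency. Seeded at 30,000 cells/well (K562) or 8,000 cells/well (A2780 sens and cisplatin-resistant CisR). After 24 h, exposed to increasing concentrations for 72 h. MTT added, formazan dissolved in DMSO, absorbance read at 544/690 nm. Viability relative to untreated cells (100%), triplicates, IC50.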
Background: Tetrazolium assays rely on reduction of a dye to a coloured formazan, in cell work by metabolically active cells.

Assay [1] relates to A2780. Put plainly: Cytotoxicity against human cisplatin sensitive A2780 cells after 72 hrs by MTT assay. As to conditions: A2780, 72 h. A digest of the protocol: as §1
For assay [2], the system named is A2780. Put plainly: Cytotoxicity against human cisplatin resistant A2780 cells after 72 hrs by MTT assay. As to conditions: A2780, 72 h. A digest of the protocol: as §1
Assay [3] is described as follows: Cytotoxicity against mouse tsFT210 cells.

For `CC(C)=CCc1[nH]c2ccccc2c1C[C@@H]1NC(=O)[C@H](Cc2ccccc2)NC1=O`, the results for the IC50 with K562, in the assay with A2780 [1] and with A2780 [2] were 70.4 µM, 87 µM and 81.6 µM, respectively.
`CC(C)=CCc1[nH]c2ccccc2c1C[C@H]1NC(=O)[C@H](C)NC1=O`: the results for the IC50 in the assay on K562, in the assay on A2780 [1] and with A2780 [2] were 35.3 µM, 86.2 µM and 84.3 µM, respectively.
On the same counts, the results for `CC(C)=CCc1[nH]c2ccccc2c1C[C@@H]1NC(=O)[C@H]2CCCN2C1=O` are 34.7 µM, 106 µM and 92 µM.
`CC(C)=CCc1[nH]c2ccccc2c1C[C@H]1NC(=O)[C@@H]2CCCN2C1=O`: the IC50 (as a rule, the concentration that gives 50% inhibition) was 40.4 µM in the assay on K562, 100 µM in the assay with A2780 [1] and 87.8 µM with A2780 [2].
On to `CC(C)=CCc1[nH]c2ccccc2c1C[C@@H]1NC(=O)[C@H](Cc2c[nH]c3ccccc23)NC1=O`, for which the IC50 in the assay with K562 stood at 29.8 µM; in the assay on A2780 [1], 89.7 µM; with A2780 [2], 80.8 µM.
Take `O=C1N[C@@H](Cc2c[nH]c3ccccc23)C(=O)N[C@H]1Cc1ccccc1`: the IC50 in the assay on K562, in the assay on A2780 [1] and in the assay on A2780 [2] was over 100 µM in each case.
As to `CC(C)=CCc1[nH]c2ccccc2c1C[C@@H]1NC(=O)[C@H](Cc2ccc(O)cc2)NC1=O`, the IC50 with K562 stood at 31.6 µM; in the assay with A2780 [1], 89.8 µM; in the assay on A2780 [2], 83.3 µM.
Take `O=C1N[C@@H](Cc2c[nH]c3ccccc23)C(=O)N[C@H]1Cc1c[nH]cn1`: the IC50 with K562, in the assay with A2780 [1] and with A2780 [2] was over 100 µM in each case.
As to `CC(C)=CCc1[nH]c2ccccc2c1C[C@@H]1NC(=O)[C@H](CC(C)C)NC1=O`, the IC50 in the assay on K562 is 30.1 µM; in the assay on A2780 [1] it was 92.6 µM; in the assay with A2780 [2], 75 µM.
For `C[C@@H]1NC(=O)[C@H](Cc2c[nH]c3ccccc23)NC1=O`, in that order: over 100 µM, over 100 µM and over 100 µM.
For `CC(C)=CCc1[nH]c2ccccc2c1C[C@@H]1NC(=O)[C@@H](C)NC1=O`, in that order: 34.5 µM, 77.2 µM and 77 µM.
On the same counts, the results for `O=C1N[C@@H](Cc2c[nH]c3ccccc23)C(=O)N[C@H]1Cc1ccc(O)cc1` are over 100 µM, over 100 µM and over 100 µM.
Consider `O=C1N[C@@H](Cc2c[nH]c3ccccc23)C(=O)N2CCC[C@H]12`, for which the IC50 in the assay with K562, in the assay on A2780 [1] and with A2780 [2] was over 100 µM in each case.
`C[C@@H]1NC(=O)[C@@H](Cc2c[nH]c3ccccc23)NC1=O`: the IC50 in the assay on K562, in the assay on A2780 [1] and with A2780 [2] was over 100 µM each time.
Turning to `O=C1N[C@@H](Cc2c[nH]c3ccccc23)C(=O)N2CCC[C@@H]12` [BREVIANAMIDE F], the IC50 with K562, in the assay on A2780 [1] and in the assay with A2780 [2] was over 100 µM throughout.
In turn, `CC(C)=CCc1[nH]c2ccccc2c1C[C@@H]1NC(=O)[C@@H]2CCCN2C1=O` [TRYPROSTATIN B] gave an MIC in assay [3] of 4.4 µM (≈ 1.55 µg/mL). For the same molecule, the IC50 in assay [3] (tsFT210) is 18.8 µM; with K562, 21.1 µM; with A2780 [1], 82.8 µM; in the assay with A2780 [2], 85.9 µM.
In the case of `CC(C)=CCc1[nH]c2ccccc2c1C[C@@H]1NC(=O)CNC1=O`, the IC50 in the assay with K562 was 16.7 µM; in the assay with A2780 [1], 82.4 µM; in the assay on A2780 [2], 85.2 µM.
`CC(C)=CCc1[nH]c2ccccc2c1C[C@@H]1NC(=O)[C@H](Cc2c[nH]cn2)NC1=O`: the figures for the IC50 with K562, in the assay with A2780 [1] and with A2780 [2] were 32.2 µM, 91.8 µM and 91.7 µM, respectively.
For `O=C1N[C@@H](Cc2c[nH]c3ccccc23)C(=O)N[C@H]1Cc1c[nH]c2ccccc12`, in that order: over 100 µM, over 100 µM and over 100 µM.
On the same counts, the results for `CC(C)=CCc1[nH]c2ccccc2c1C[C@@H]1NC(=O)[C@H](C)NC1=O` are 35.2 µM, 89.8 µM and 82.2 µM.
On the same counts, the results for `O=C1N[C@H](Cc2c[nH]c3ccccc23)C(=O)N2CCC[C@H]12` are over 100 µM, over 100 µM and over 100 µM.
With `CC(C)=CCc1[nH]c2ccccc2c1C[C@H]1NC(=O)[C@H]2CCCN2C1=O`, the IC50 was 30.9 µM in the assay on K562, 93.1 µM with A2780 [1] and 85.6 µM with A2780 [2].
For `C[C@H]1NC(=O)[C@H](Cc2c[nH]c3ccccc23)NC1=O`, in that order: over 100 µM, over 100 µM and over 100 µM.
On the same counts, the results for `C[C@H]1NC(=O)[C@@H](Cc2c[nH]c3ccccc23)NC1=O` are over 100 µM, over 100 µM and over 100 µM.
On the same counts, the results for `O=C1CNC(=O)[C@H](Cc2c[nH]c3ccccc23)N1` are over 100 µM, over 100 µM and over 100 µM.
Regarding `CC(C)=CCc1[nH]c2ccccc2c1C[C@H]1NC(=O)[C@@H](C)NC1=O`, the half-inhibitory concentration (IC50) came out at 34.7 µM in the assay on K562, 85 µM with A2780 [1] and 81.1 µM in the assay with A2780 [2].
`CC(C)C[C@@H]1NC(=O)[C@H](Cc2c[nH]c3ccccc23)NC1=O`: the IC50 in the assay on K562, in the assay with A2780 [1] and in the assay on A2780 [2] was over 100 µM throughout.
With `O=C1N[C@H](Cc2c[nH]c3ccccc23)C(=O)N2CCC[C@@H]12`, the IC50 in the assay on K562, in the assay with A2780 [1] and with A2780 [2] was over 100 µM in each case.
